From article PMC11555253 (Scientific Reports, 2024)

Assays:
[1] = tested on: Saccharomyces cerevisiae α-glucosidase; experiment: α-Glucosidase inhibition assay; assay type: biochemical; conditions: IC50 compared with acarbose
[2] = tested on: α-glucosidase; experiment: Enzyme kinetic study; assay type: biochemical, Saccharomyces cerevisiae; conditions: Km increased, Vmax constant with rising inhibitor concentration
Summary of the method: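 Yeast α-glucosidase (1 U/mL) was preincubated 15 min at 30 °C with test compound at 0, 12.5, 25 and 50 µM or 0, 15, 30 and 60 µM. p-Nitrophenyl α-D-glucopyranoside was then added at graded concentrations, and absorbance change at 405 nm was followed for 20 min. Double-reciprocal plots were made, and KI was taken from a replot of apparent Km versus inhibitor concentration.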

[3] = tested on: α-glucosidase; experiment: Fluorescence quenching measurements and thermodynamic analysis of binding; parameters: species or system Saccharomyces cerevisiae
Summary of the method: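 α-Glucosidase (0.1 U/mL) was equilibrated 10 min with test compound at 0 to 1.0 µM. Emission was scanned from 300–450 nm with excitation at 280 nm in a 1.0 cm quartz cell, and enzyme-free compound background was subtracted. Spectra covered 20–60 °C. KA came from F0/(F0–F) versus total drug concentration at 20 °C and 60 °C, with binding-site number at 20 °C.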

| SMILES | times more potent than acarbose [1] | inhibition mode [2] | KA (binding constant) ([3]; 20 °C) | KA (binding constant) ([3]; 60 °C) |
| --- | --- | --- | --- | --- |
| COc1ccccc1NC(=O)Cn1cc(CSc2nc3ccccc3c3nc(-c4ccccc4)c(-c4ccccc4)n23)nn1 [19e, 2-(4-(((2,3-diphenylimidazo[1,2-c]quinazolin-5-yl)thio)methyl)-1H-1,2,3-triazol-1-yl)-N-(2-methoxyphenyl)acetamide] | 15 times | competitive inhibition | 4.8 × 10 ^4 L mol^–1 s^–1 | 2.7 × 10 ^4 L mol^–1 s^–1 |
| COc1ccccc1NC(=O)Cn1cc(CSc2nc3ccccc3c3nc4ccccc4n23)nn1 [27e, 2-(4-((benzo[4,5]imidazo[1,2-c]quinazolin-6-ylthio)methyl)-1H-1,2,3-triazol-1-yl)-N-(2-methoxyphenyl)acetamide] |  | competitive inhibition | 6.8 × 10 ^4 L mol^–1 s^–1 | 5.0 × 10 ^4 L mol^–1 s^–1 |
